Blank lines part the entries; values can stand above or below the molecule they belong to. Activity calls are given as the source filed them. No cut-off for these calls is given here.
How the values were obtained:
[1] = Drug level in aqueous solution treated with 20-hydroxyecdysone at 120 mg incubated for 2 days measured at 0.5 to 48 hrs by HPLC-DAD analysis in presence of NaOH; format: physicochemical; conditions: in vivo
How it was run: (§1)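 20E (120 mg) is stirred at room temperature (22−25 °C) in 70% aqueous MeOH with 2% NaOH, and aliquots are taken over time. Analysis is by analytical HPLC on a C18 column with an aqueous acetonitrile gradient and 9.6% acetic acid, 1 mL/min. Compounds are quantified from peak AUC at each λmax against calibration dilutions and expressed relative to initial 20E. Three independent experiments; one-phase decay regression.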

C2C12 = test: Effect on glucose consumption in mouse C2C12 cells at 30 ug/ml after 24 hrs; format: functional, cell-based
How it was run: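 C2C12 myoblasts are grown in high-glucose DMEM with 10% FBS at 37 °C, 5% CO2. At confluence they are switched to DMEM with 10% horse serum for 8 days to form myotubes. Myotubes are then given 10% FBS high-glucose DMEM with or without 30 μg/mL compound for 24 h. Glucose remaining in the medium is measured to calculate glucose consumption.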

[2] = Drug level in aqueous solution treated with (2S,3R,5R,9R,10R,13R,14S,17S)-2,3,14-trihydroxy-10,13-dimethyl-17-((2R,3R)-2,3,6-trihydroxy-6-methylheptan-2-yl)-2,3,4,5,9,11,12,13,14,15,16,17-dodecahydro-1H-cyclopenta[a]phenanthren-6(10H)-one at 120 mg incubated for 2 days measured at 0.5 to 48 hrs by HPLC-DAD analysis in presence of NaOH; format: physicochemical; conditions: in vivo
How it was run: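 120 mg 20E stirred with 100 mg NaOH at room temperature (22−25 °C) and sampled over time. Samples were analysed by HPLC on a C18 column using an aqueous acetonitrile gradient with acetic acid at 1 mL/min. Peak AUC was read at each compound's λmax and calibrated against dilutions of isolated compounds. Amounts are relative to initial 20E; three independent experiments.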

[3] = Chemical stability of the compound in neutral media at room temperature; format: physicochemical
[4] = Chemical stability of the compound in acidic media at pH 3 at room temperature; format: physicochemical; conditions: buffer
[5] = Chemical stability of the compound in basic media at pH 8 at room temperature; format: physicochemical; conditions: buffer
[6] = Drug level in aqueous solution treated with (2S,3R,5R,10S,13R,17S)-2,3,7-trihydroxy-10,13-dimethyl-17-((2R,3R)-2,3,6-trihydroxy-6-methylheptan-2-yl)-2,3,4,5,12,13,16,17-octahydro-1H-cyclopenta[a]phenanthren-6(10H)-one at 80 degC after 4 days; format: physicochemical; conditions: buffer, 96 h
[7] = Chemical stability of the compound at 80 degC; format: physicochemical
[8] = Drug level in aqueous solution treated with (2S,3R,10R,13R,14S,17S)-2,3,6,14-tetrahydroxy-10,13-dimethyl-17-((2R,3R)-2,3,6-trihydroxy-6-methylheptan-2-yl)-3,4,10,11,12,13,14,15,16,17-decahydro-1H-cyclopenta[a]phenanthren-7(2H)-one at pH 3; format: physicochemical; conditions: buffer
[9] = Drug level in aqueous solution treated with 20-hydroxyecdysone at 120 mg at pH 6 to 6.5 measured at 6 to 7 hrs hrs by HPLC-DAD analysis; format: physicochemical; conditions: in vivo
How it was run: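 20E was reacted with NaOH at room temperature, and the mixture was set to pH 6−6.5 with acetic acid before evaporation under nitrogen. Products were quantified by C18 HPLC with an aqueous acetonitrile gradient, using AUC at λmax against calibration dilutions of isolated compounds. Amounts are expressed relative to initial 20E.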

[10] = target: RAC-alpha serine/threonine-protein kinase (Mus musculus) (UniProt P31750); test: Induction of Akt phosphorylation in mouse C2C12 cells at 30 ug/ml pretreated with compound for 24 hrs followed by fresh medium with compound addition measured after 2 hrs by Western blot analysis; format: cell-based
Chain of RAC-alpha serine/threonine-protein kinase (Mus musculus) (P31750 whole entry): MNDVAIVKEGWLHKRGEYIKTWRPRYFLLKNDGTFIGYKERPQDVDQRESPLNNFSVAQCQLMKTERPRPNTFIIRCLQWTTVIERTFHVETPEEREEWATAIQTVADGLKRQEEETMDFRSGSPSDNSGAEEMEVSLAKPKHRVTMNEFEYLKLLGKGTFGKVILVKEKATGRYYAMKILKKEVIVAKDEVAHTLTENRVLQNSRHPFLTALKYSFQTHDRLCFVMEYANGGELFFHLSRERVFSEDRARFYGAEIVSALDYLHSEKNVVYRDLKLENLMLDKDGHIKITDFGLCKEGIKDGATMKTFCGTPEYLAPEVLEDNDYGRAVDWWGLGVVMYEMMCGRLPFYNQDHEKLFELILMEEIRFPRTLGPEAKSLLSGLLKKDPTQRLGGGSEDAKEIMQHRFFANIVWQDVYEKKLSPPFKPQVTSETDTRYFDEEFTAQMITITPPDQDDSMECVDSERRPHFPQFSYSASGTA
How it was run: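 Differentiated C2C12 myotubes (8 days in horse serum medium) are exposed to 30 μg/mL compound in 10% FBS high-glucose DMEM for 24 h, without overnight serum starvation. Fresh medium with the same compound concentration is added for a further 2 h. Cells are lysed in SDS sample buffer, resolved on 10% SDS-PAGE, transferred to PVDF and probed for phospho- and total Akt.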

[11] = Half life of the compound by HPLC analysis in presence of NaOH; format: physicochemical; how it was run: as §1
[12] = Drug level in aqueous solution treated with (2S,3R,10R,13R,14S,17S)-2,3,6,14-tetrahydroxy-10,13-dimethyl-17-((2R,3R)-2,3,6-trihydroxy-6-methylheptan-2-yl)-3,4,10,11,12,13,14,15,16,17-decahydro-1H-cyclopenta[a]phenanthren-7(2H)-one at pH 8; format: physicochemical; conditions: buffer

Drug metabolism [1]: metabolite_detected
Structure (SMILES): CC(C)(O)CC[C@@H](O)[C@](C)(O)[C@H]1CC[C@@]2(O)C3=C(CC[C@]12C)[C@@]1(C)C[C@H](O)[C@H](O)CC1=C(O)C3=O
Activity (C2C12): inactive

Structure (SMILES): CC(C)(O)CC[C@@H](O)[C@](C)(O)[C@H]1CC[C@@]2(O)C3=CC(=O)[C@@H]4C[C@@H](O)[C@@H](O)C[C@]4(C)[C@@]3(O)CC[C@]12C
Drug metabolism [2]: metabolite_detected | Activity (C2C12): inactive

Structure (SMILES): CC(C)(O)CC[C@@H](O)[C@](C)(O)[C@H]1CC=C2C3=C(CC[C@@]21C)[C@@]1(C)C[C@H](O)[C@H](O)CC1=C(O)C3=O
Stability [3]: Stable | Stability [4]: Stable | Stability [5]: Stable | Drug metabolism [6]: metabolite_detected | Stability [7]: Stable | Drug metabolism [8]: metabolite_detected | Drug metabolism [9]: metabolite_detected | Activity (C2C12): inactive | Activity [10]: Active

Structure (SMILES): CC(C)(O)CC[C@@H](O)[C@](C)(O)[C@H]1CC[C@@]2(O)C3=CC(=O)[C@H]4C[C@@H](O)[C@@H](O)C[C@]4(C)[C@@]3(O)CC[C@]12C
Drug metabolism [2]: metabolite_detected | Activity (C2C12): inactive | Activity [10]: Active

Structure (SMILES): CC(C)(O)CC[C@@H](O)[C@](C)(O)[C@H]1CC[C@@]2(O)C3=CC(=O)[C@@H]4C[C@@H](O)[C@@H](O)C[C@]4(C)C3=CC[C@]12C
Activity (C2C12): inactive

half-life [11]: 1.39 h | Activity [10]: inactive
Structure (SMILES): CC(C)(O)CC[C@@H](O)[C@](C)(O)[C@H]1CC[C@@]2(O)C3=CC(=O)[C@@H]4C[C@@H](O)[C@@H](O)C[C@]4(C)[C@H]3CC[C@]12C [20-HYDROXYECDYSONE]
Activity (C2C12): inactive

Stability [3]: Stable | Stability [4]: Stable | Stability [5]: Stable | Drug metabolism [12]: metabolite_detected | Drug metabolism [1]: metabolite_detected | Activity [10]: inactive
Structure (SMILES): CC(C)(O)CC[C@@H](O)[C@](C)(O)[C@H]1CC=C2C3=C(O)C(=O)[C@@H]4C[C@@H](O)[C@@H](O)C[C@]4(C)C3=CC[C@@]21C
Activity (C2C12): inactive

From ChEMBL document CHEMBL3632548, “Oxidized Metabolites of 20-Hydroxyecdysone and Their Activity on Skeletal Muscle Cells: Preparation of a Pair of Desmotropes with Opposite Bioactivities” (J Nat Prod, 2015)
